From ChEMBL document CHEMBL3994605, “Synthesis and biological evaluation of curcumin inspired indole analogues as tubulin polymerization inhibitors” (Eur J Med Chem, 2017) come the findings set out here.

Assay [1] has as its system BT-549. As to the kind of experiment: Antiproliferative activity against human BT549 cells after 48 hrs by MTT assay. It counts as functional, cell-based. The note with it: BT-549, 48 h. The method, boiled down: (§1)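 MTT read-out. Cells were seeded at 5 × 10^3 per well in DMEM or RPMI with 10% FBS and grown 24 h at 37 °C in CO2. Compound dilutions in medium, with vehicle control, were then added for 48 h. MTT (0.5 mg/mL in medium) was given for 4 h, formazan was dissolved in DMSO, and A570 was read. IC50 was taken from concentration–response curves as mean ± SD of three experiments run in triplicate.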
In general terms: Tetrazolium dyes change colour on reduction, which living cells bring about.

Assay [2] deals with A549. The assay is described as follows: Antiproliferative activity against human A549 cells after 48 hrs by MTT assay. It is filed as functional, cell-based. Particulars: A549, 48 h. The method, boiled down: as §1
Assay [3] concerns MDA-MB-231. The assay is described as follows: Antiproliferative activity against human MDA-MB-231 cells after 48 hrs by MTT assay. It is filed as functional, cell-based. The note with it: MDA-MB-231, 48 h. The method, boiled down:
as §1

The subject of assay [4] is 4T1. The assay is described as follows: Antiproliferative activity against mouse 4T1 cells after 48 hrs by MTT assay. It is filed as functional, cell-based. The note with it: 4T1, 48 h. The method, boiled down: as §1
In assay [5] the test system is PC-3. As to the kind of experiment: Antiproliferative activity against human PC3 cells after 48 hrs by MTT assay. It is filed as functional, cell-based. Particulars: PC-3, 48 h. In a few lines: as §1
In assay [6] the test system is DU-145. The assay is described as follows: Antiproliferative activity against human DU145 cells after 48 hrs by MTT assay. Particulars: DU-145, 48 h. It counts as functional, cell-based. In a few lines:
as §1

In assay [7] the test system is HGC-27. As to the kind of experiment: Antiproliferative activity against human HGC27 cells after 48 hrs by MTT assay. It counts as functional, cell-based. Particulars: HGC-27, 48 h. In a few lines:
as §1

Assay [8] deals with HeLa. As to the kind of experiment: Antiproliferative activity against human HeLa cells after 48 hrs by MTT assay. It counts as functional, cell-based. The method, boiled down: as §1
The subject of assay [9] is MDA-MB-231. As to the kind of experiment: Potency index, ratio of curcumin IC50 to compound IC50 for human MDA-MB-231 cells. It is filed as functional.
The subject of assay [10] is BT-549. The assay is described as follows: Potency index, ratio of curcumin IC50 to compound IC50 for human BT549 cells. It counts as functional.
In assay [11] the test system is PC-3. The assay is described as follows: Potency index, ratio of curcumin IC50 to compound IC50 for human PC3 cells. It counts as functional.

Structures can show the parent of a compound that is named as a salt.

For `COc1cc(OC)c(/C=C/C(=O)/C=C/c2cn(Cc3ccc(C(F)(F)F)cc3)c3ccccc23)c(OC)c1`, the IC50 in assay [1], in [2], in [3], in assay [4], in assay [5] and in assay [6] was above 50 µM throughout. Besides, the IC50 in assay [7] and in assay [8] was above 50 µM each time.
As to `COc1cc(OC)c(/C=C/C(=O)/C=C/c2cn(Cc3cccc(F)c3)c3ccccc23)c(OC)c1`, the IC50 in [1], in assay [2], in [3], in [4], in assay [5] and in assay [6] was above 50 µM in each case. For the same compound, the IC50 (commonly the point on the concentration scale where inhibition reaches its midpoint) was above 50 µM in [7] and 40.1 µM in assay [8].
Turning to `COc1ccc(OC)c(/C=C/C(=O)/C=C/c2cn(Cc3ccccc3)c3ccccc23)c1`, the IC50 in assay [1], in assay [2], in assay [3], in [4], in [5] and in [6] was above 50 µM in each case. Further, the IC50 in [7] and in assay [8] was above 50 µM each time.
For `O=C(/C=C/c1ccc(Cl)cc1)/C=C/c1c[nH]c2ccccc12`, the IC50 in [1] is 30.1 µM; in [2], above 50 µM; in [3], 50.2 µM; in assay [4], 40.2 µM; in assay [5] it was above 50 µM; in assay [6] it was above 50 µM. The IC50 in assay [7] was found to be 50 µM; in [8] it was 25.2 µM.
For the compound `COc1cc(OC)c(OC)cc1/C=C/C(=O)/C=C/c1cn(Cc2ccc(F)cc2)c2ccccc12`, the half-inhibitory concentration (IC50) is 25.1 µM in [1]; 50.1 µM in assay [2]; above 50 µM in assay [3]; 25.2 µM in assay [4]; above 50 µM in assay [5]; above 50 µM in assay [6]. The half-maximal inhibitory concentration (IC50) in assay [7] is 40.2 µM; in assay [8] it was 30.7 µM.
With `COc1cc(OC)c(/C=C/C(=O)/C=C/c2cn(Cc3ccccc3)c3ccccc23)c(OC)c1`, the IC50 in assay [1], in [2], in [3], in assay [4], in [5] and in assay [6] was above 50 µM in each case. Further, the IC50 in assay [7] was above 50 µM; in [8], 50.1 µM.
As for `O=C(/C=C/c1ccc(Cl)cc1)/C=C/c1cn(Cc2ccccc2)c2ccccc12`, the IC50 in assay [1], in assay [2], in [3], in [4], in assay [5] and in assay [6] was above 50 µM each time. Besides, the IC50 in assay [7] and in assay [8] was above 50 µM throughout.
In the case of `COc1ccc(/C=C/C(=O)/C=C/c2cn(Cc3ccc(C(F)(F)F)cc3)c3ccccc23)cc1`, the IC50 in [1], in assay [2], in assay [3], in [4], in assay [5] and in assay [6] was above 50 µM in each case. In addition, the 50% inhibitory concentration (IC50) in assay [7] and in assay [8] was above 50 µM each time.
Consider `COc1ccc(/C=C/C(=O)/C=C/c2cn(Cc3ccc(Cl)cc3)c3ccccc23)cc1`, for which the IC50 is 50.4 µM in [1]; above 50 µM in [2]; above 50 µM in assay [3]; above 50 µM in assay [4]; above 50 µM in [5]; above 50 µM in [6]. Moreover, the IC50 was above 50 µM in assay [7] and 50 µM in assay [8].
With `COc1ccc(/C=C/C(=O)/C=C/c2cn(Cc3ccccc3)c3ccccc23)cc1`, the IC50 is 40.1 µM in assay [1]; above 50 µM in [2]; above 50 µM in assay [3]; 50.2 µM in assay [4]; above 50 µM in assay [5]; above 50 µM in [6]. In addition, the half-maximal inhibitory concentration (IC50) in assay [7] and in [8] was above 50 µM each time.
Take `COc1ccc(/C=C/C(=O)/C=C/c2cn(Cc3ccc(F)cc3)c3ccccc23)cc1`: the IC50 in [1], in assay [2], in [3], in [4], in [5] and in assay [6] was above 50 µM each time. Moreover, the IC50 in [7] and in assay [8] was above 50 µM throughout.
Consider `COc1ccc(OC)c(/C=C/C(=O)/C=C/c2cn(Cc3ccc(C(F)(F)F)cc3)c3ccccc23)c1`, for which the IC50 in assay [1], in [2], in assay [3], in assay [4], in assay [5] and in assay [6] was above 50 µM each time. Besides, the IC50 in assay [7] and in [8] was above 50 µM in each case.
For the compound `COc1cc(OC)c(OC)cc1/C=C/C(=O)/C=C/c1cn(Cc2ccccc2)c2ccccc12`, the IC50 in assay [1] was 40.6 µM; in [2], above 50 µM; in [3], above 50 µM; in [4], 40.8 µM; in assay [5], above 50 µM; in [6], above 50 µM. In addition, the IC50 in assay [7] is above 50 µM; in assay [8], 50.1 µM.
In the case of `COc1ccc(/C=C/C(=O)/C=C/c2c[nH]c3ccccc23)cc1`, the IC50 turned out to be 31.4 µM in assay [1]; 45.1 µM in [2]; 32 µM in [3]; 21.6 µM in [4]; 3.51 µM in assay [5]; 13.6 µM in [6]. The same compound yielded an IC50 in [7] of 24 µM.
Consider `COc1ccc(/C=C/C(=O)/C=C/c2cn(Cc3ccc(F)cc3)c3ccccc23)cc1OC`, for which the IC50 in assay [1] is 30.1 µM; in assay [2], above 50 µM; in assay [3], above 50 µM; in [4] it was 40 µM; in assay [5], above 50 µM; in assay [6], above 50 µM. Moreover, the IC50 in assay [7] is 50.3 µM; in assay [8], above 50 µM.
In the case of `COc1ccc(/C=C/C(=O)/C=C/c2cn(Cc3cccc(F)c3)c3ccccc23)cc1`, the IC50 in assay [1] was 40.4 µM; in [2], above 50 µM; in assay [3] it was above 50 µM; in assay [4], above 50 µM; in assay [5], above 50 µM; in [6], above 50 µM. Moreover, the IC50 in [7] and in [8] was above 50 µM throughout.
Take `COc1ccc(/C=C/C(=O)/C=C/c2cn(Cc3ccc(OC(F)(F)F)cc3)c3ccccc23)cc1OC`: the IC50 in [1] was 50.1 µM; in assay [2] it was above 50 µM; in assay [3], above 50 µM; in assay [4], above 50 µM; in [5] it was above 50 µM; in [6] it was above 50 µM. Also, the IC50 in [7] is above 50 µM; in [8] it was 50.5 µM.
In the case of `COc1cc(OC)c(OC)cc1/C=C/C(=O)/C=C/c1cn(Cc2ccc(C(F)(F)F)cc2)c2ccccc12`, the IC50 in assay [1] was 25.2 µM; in assay [2] it was above 50 µM; in assay [3], above 50 µM; in [4], 25.9 µM; in [5] it was above 50 µM; in assay [6], above 50 µM. The figures for the IC50 in assay [7] and in assay [8] were 40.1 µM and 50.6 µM, respectively.
`COc1ccc(OC)c(/C=C/C(=O)/C=C/c2cn(Cc3ccc(F)cc3)c3ccccc23)c1`: the IC50 in [1] was 50.1 µM; in assay [2], above 50 µM; in assay [3] it was above 50 µM; in [4], above 50 µM; in assay [5], above 50 µM; in [6], above 50 µM. Also, the results for the concentration for half-maximal inhibition (IC50) in [7] and in [8] were above 50 µM and 50.9 µM, respectively.
Take `COc1cc(OC)c(/C=C/C(=O)/C=C/c2c[nH]c3ccccc23)c(OC)c1`: the IC50 is 10.5 µM in assay [1], 46.4 µM in assay [3], 13.9 µM in assay [4] and 3.12 µM in [5]. Besides, the “Ratio IC50” value was 0.3 in assay [9], 2.4 in [10] and 3.9 in assay [11].
For the compound `CC[C@]1(O)C[C@H]2CN(CCc3c([nH]c4ccccc34)[C@@](C(=O)OC)(c3cc4c(cc3OC)N(C=O)[C@H]3[C@@](O)(C(=O)OC)[C@H](OC(C)=O)[C@]5(CC)C=CCN6CC[C@]43[C@@H]65)C2)C1` [VINCRISTINE SULFATE], the IC50 is 0.0547 µM in assay [1]; 0.172 µM in assay [2]; 0.117 µM in assay [3]; 0.0276 µM in assay [5]; 0.0723 µM in assay [6].
For the compound `COc1cc(/C=C/C(=O)CC(=O)/C=C/c2ccc(O)c(OC)c2)ccc1O` [CURCUMIN], the IC50 in assay [1] amounted to 24.9 µM; in [3], 15.8 µM; in assay [5] it was 12.2 µM; in [6] it was 28.4 µM; in [8], 25.4 µM.
For `COc1cc(OC)c(/C=C/C(=O)/C=C/c2cn(Cc3ccc(Cl)cc3)c3ccccc23)c(OC)c1`, the IC50 in assay [1], in assay [2], in assay [3], in assay [4], in assay [5] and in assay [6] was above 50 µM throughout. The IC50 was above 50 µM in [7] and 40.9 µM in [8].
As for `COc1cc(OC)c(/C=C/C(=O)/C=C/c2cn(Cc3ccc(F)cc3)c3ccccc23)c(OC)c1`, the IC50 in assay [1], in [2], in assay [3], in assay [4], in [5] and in assay [6] was above 50 µM each time. The values for the IC50 in [7] and in [8] were 50.8 µM and above 50 µM, respectively.
